Test results as given in article PMC12166265 (Clinical Pharmacology and Therapeutics, 2025).
Where two headings read alike, the source gives them in different places.

How the values were obtained:
ABCG2 p.Q141K variant = format: in vivo, human; conditions: two p.Q141K (CA) vs nine REF (CC) individuals; T = 0 h
Procedure, shortened: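 Open-label fixed-sequence crossover in 11 healthy non-smoking adults aged 18–64. Single oral rosuvastatin 10 mg given after an overnight fast, with fasting continued 4 h. Heparinised venous plasma was stored at −70°C and analysed by LC–MS. ABCG2 c.421C>A was genotyped blind by PCR and Sanger sequencing. Nine CC and two CA subjects were compared at T = 0 h and by noncompartmental PK, using log-transformed geometric means and unpaired t-tests.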

BCRP = conditions: 14 healthy males, BMS-986371; cited from earlier work
[1] = format: in vivo, human; conditions: for Effect of eltrombopag administration on plasma concentrations (in words): eltrombopag 75 mg daily for 5 days; for AUC0−24, geometric mean ratio (90% CI) of rosuvastatin + eltrombopag arm to rosuvastatin alone arm / C0, geometric mean ratio (90% CI) of rosuvastatin + eltrombopag arm to rosuvastatin alone arm / Cmax, geometric mean ratio (90% CI) of rosuvastatin + eltrombopag arm to rosuvastatin alone arm: in vivo
[2] = both, human, plasma, oral, 10 mg
[3] = rosuvastatin + eltrombopag arm, geometric mean (90% CI)
[4] = rosuvastatin alone arm, geometric mean (90% CI)

| Compound | Effect of eltrombopag administration on plasma concentrations (in words) [1] | AUC0−24, geometric mean ratio (90% CI) of rosuvastatin + eltrombopag arm to rosuvastatin alone arm ([1]; human) | C0, geometric mean ratio (90% CI) of rosuvastatin + eltrombopag arm to rosuvastatin alone arm ([1]; human) | Cmax, geometric mean ratio (90% CI) of rosuvastatin + eltrombopag arm to rosuvastatin alone arm ([1]; human) | AUC0−24 [1, 3] | C0 [1, 3] | Cmax [1, 3] | AUC0−24 [1, 4] | C0 [1, 4] | Cmax [1, 4] | also measured |
| --- | --- | --- | --- | --- | --- | --- | --- | --- | --- | --- | --- |
| Cc1cc2nc3c(=O)[nH]c(=O)nc-3n(C[C@H](O)[C@H](O)[C@H](O)CO)c2cc1C [Riboflavin] | did not lead to corresponding increases | – | – | – | – | – | – | – | – | – | Baseline concentrations, heterozygous p.Q141K vs homozygous reference allele (ABCG2 p.Q141K variant): no association; Increase in riboflavin AUC0−4 (BCRP): 1.25 fold; Increase in riboflavin AUC0−24 (BCRP): 1.14 fold; Increase in riboflavin Cmax (BCRP): 1.11 fold; C0 at 0 h ([1]; both, human, plasma, oral): 2.79 ng/mL; Cmax ([1]; both, human, plasma, oral): 3.61 ng/mL; AUC [1, 2]: 11.7 ng·h/mL; C0 at 0 h [1, 2]: 2.72 ng/mL; Cmax [1, 2]: 4.16 ng/mL; AUC(0-t) ([1]; both, human, plasma, oral, 10 mg, AUC0−4, rosuvastatin alone arm, geometric mean (90% CI)): 10.6 ng·h/mL; AUC(0-t) ([1]; both, human, plasma, oral, 10 mg, AUC0−24, rosuvastatin alone arm, geometric mean (90% CI)): 65.9 ng·h/mL; AUC(0-t) ([1]; both, human, plasma, oral, 10 mg, mean riboflavin AUC0−4, fasted state, rosuvastatin alone arm): 10.6 ng·h/mL; AUC(0-t) ([1]; both, human, plasma, oral, AUC0−4, rosuvastatin + eltrombopag arm, geometric mean (90% CI)): 10.2 ng·h/mL; AUC(0-t) ([1]; both, human, plasma, oral, AUC0−24, rosuvastatin + eltrombopag arm, geometric mean (90% CI)): 65.6 ng·h/mL; AUC(0-t) ([1]; both, human, plasma, oral, mean riboflavin AUC0−4, fasted state, in the presence of eltrombopag): 9.7 ng·h/mL |
| Coproporphyrin-I [CP‐I] | no effect | 0.96 (0.88–1.04); P = 0.50 | 0.90 (0.83–0.98); P = 0.05 | 0.95 (0.88–1.03); P = 0.33 | 16.2 (14.2–18.4) nM*h | 0.74 nM | 0.89 nM | 16.9 (15.3–18.6) nM*h | 0.81 nM | 0.93 nM | – |
| Coproporphyrin-III [CP‐III] | no effect | 0.93 (0.80–1.08); P = 0.44 | 0.75 (0.64–0.88); P = 0.01 | 0.83 (0.70–0.98); P = 0.08 | 1.70 (1.46–1.99) nM*h | 0.09 nM | 0.11 nM | 1.83 (1.60–2.09) nM*h | 0.12 nM | 0.13 nM | – |
